Reference: article PMC8518816 (Chemmedchem, 2021)

Assays:
TCPTP = molecular target: T1, TCPTP (Homo sapiens, UniProt P17706); assay: TCPTP enzyme inhibition; type: biochemical; details: read-out: % Inhib. TCPTP @ 1 μM
T1 sequence (P17706 1-341 limits assumed): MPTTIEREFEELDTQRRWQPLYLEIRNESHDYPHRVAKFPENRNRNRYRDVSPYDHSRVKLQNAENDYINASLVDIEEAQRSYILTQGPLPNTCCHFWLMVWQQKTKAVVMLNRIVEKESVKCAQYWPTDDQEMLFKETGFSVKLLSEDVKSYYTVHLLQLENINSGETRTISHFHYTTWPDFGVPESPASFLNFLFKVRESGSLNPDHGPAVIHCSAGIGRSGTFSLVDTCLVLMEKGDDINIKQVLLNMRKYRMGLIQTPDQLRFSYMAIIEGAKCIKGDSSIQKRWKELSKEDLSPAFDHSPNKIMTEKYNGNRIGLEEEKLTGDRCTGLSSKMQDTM
How it was run: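 Selectivity counter-screen using recombinant 341-amino-acid TCPTP mixed with test compound at 1 μM. Substrate pNPP added, and hydrolysis read as absorbance increase at 405 nm. Each point run in duplicate; output is percent inhibition.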

PTP1B = molecular target: T2, PTP1B (Homo sapiens, UniProt P18031); assay: PTP1B enzyme inhibition; type: biochemical; details: for inhibition at 1 µM: read-out: % Inhib. PTP1B @ 1 μM
T2 sequence (P18031 1-322 limits assumed): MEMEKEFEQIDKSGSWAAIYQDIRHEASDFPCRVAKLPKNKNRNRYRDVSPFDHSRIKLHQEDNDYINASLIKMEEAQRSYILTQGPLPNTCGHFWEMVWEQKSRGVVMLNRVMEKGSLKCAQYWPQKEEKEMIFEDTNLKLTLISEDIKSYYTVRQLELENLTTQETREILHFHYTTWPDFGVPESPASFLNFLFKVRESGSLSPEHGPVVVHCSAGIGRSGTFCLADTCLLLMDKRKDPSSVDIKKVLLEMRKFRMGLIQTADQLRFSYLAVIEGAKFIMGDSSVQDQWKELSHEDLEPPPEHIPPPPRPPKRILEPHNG
How it was run: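 Recombinant 322-amino-acid PTP1B preincubated with test compound; pNPP substrate then added and hydrolysis followed as absorbance increase at 405 nm. IC50 fitted from increasing compound concentrations, each point in duplicate. Percent inhibition also taken at 1 μM.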

C2 C12 myotubes = assay: Glucose uptake; type: cell-based, Mouse; details: 2 μM, 90 min, 2-NBDG 0.1 mM
How it was run: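 Mouse C2C12 myoblasts grown in DMEM with 10 % heat-inactivated FBS and penicillin/streptomycin (37 °C, 5 % CO2), then differentiated in DMEM with 2 % horse serum, changed every 48 h. Test compound at 2 μM for 90 min (insulin 10 nM, 30 min as positive control), then 0.1 mM 2-NBDG for 30 min. Washed three times with cold PBS. Intracellular fluorescence minus no-2-NBDG autofluorescence, corrected for BCA protein, relative to vehicle; 5 independent experiments, mean ± S.E.M.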

[1] = IC50±SD, soluble 322 amino acids PTP1B, pNPP substrate
[2] = pIC50, soluble 322 amino acids PTP1B

| SMILES | inhibition at 1 µM (TCPTP) [%] | SI (selectivity index, percentage inhibition ratio PTP1B/TCPTP at 1 μM) (PTP1B) | inhibition at 1 µM (PTP1B) [%] | IC50 (PTP1B; [1]) [nM] | IC50 (PTP1B; [2]) [nM] | increase of glucose uptake with respect to control cells (C2 C12 myotubes) [%] |
| --- | --- | --- | --- | --- | --- | --- |
| Cc1nc2ccccc2n2cccc12 [Compound 1, 4‐methylpyrrolo[1,2‐a]quinoxaline] | 54 | 0.94 | 51 | – | – | – |
| CC1Nc2ccccc2-n2nnnc21 (stereo not shown) [Compound 10, 4‐Methyl‐4,5‐dihydrotetrazolo[1,5‐a]quinoxaline] | 35 | – | 37 | 2170 ± 80 | 2190 | – |
| c1ccc2c(c1)ncc1nnnn12 [Compound 9, Tetrazolo[1,5‐a]quinoxaline] | 68 | 1.17 | 80 | 620 ± 200 | 631 | – |
| Cc1nc2ccccc2n2nnnc12 [Compound 4, 4‐Methyltetrazolo[1,5‐a]quinoxaline] | 50 | – | 46 | 1480 ± 70 | 1510 | – |
| Cc1nc2ccccc2n2ccnc12 [Compound 2, 4‐Methylimidazo[1,2‐a]quinoxaline] | 44 | 1.97 | 87 | 460 ± 40 | 468 | 15 |
| Cc1nc2ccccc2n2cnnc12 [Compound 3, 4‐Methyl[1,2,4]triazolo[4,3‐a]quinoxaline] | 55 | 1.27 | 70 | 790 ± 10 | 794 | ~30 |
